In paper PMC3793015 (Journal of agricultural and food chemistry, 2013):

Experiments:
[1] = test system: IL-8 secretion by macrophage-like THP-1 cells; assay: IL-8 secretion; format: cell-based, human
Summary of the method: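 THP-1 cells, differentiated with 100 nM PMA for 48 h, were pretreated with compound added as a DMSO stock to 10% FBS medium, then stimulated with E. coli O111:B4 LPS. Supernatant IL-8 was measured by ELISA in LPS-treated and unstimulated cultures.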

[2] = test system: TNF-α secretion by MDM cells; assay: TNF-α secretion; format: cell-based, human
Summary of the method: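 Primary macrophages came from buffy-coat monocytes (Ficoll, clumping), differentiated 6 days with 50 ng/mL M-CSF (97% pure by CD14/CD11b). Compound was delivered in FBS at 10% FBS in RPMI 1640. Cells were then stimulated with E. coli O111:B4 LPS or left unstimulated. Secreted TNF-α was quantified by ELISA.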

[3] = test system: HT-29; assay: Cytotoxicity of α-MG; format: cell-based, human; conditions: read-out: IC50 (cytotoxicity); HT-29, 24 h, Tween 40 delivery
Summary of the method: (§1)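 Cytotoxicity was judged by phase-contrast morphology and MTT reduction to formazan after exposure to increasing compound concentrations. Exposure was 24 h for RAW 264.7, MDM, HepG2 and HT-29, 8 h for PMA-differentiated THP-1, and 4 h for differentiated Caco-2. Delivery was DMSO into 10% FBS medium for RAW 264.7, THP-1 and HepG2; FBS-complexed compound at 10% FBS in RPMI 1640 for MDM; Tween 40 micelles for Caco-2 and HT-29.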

[4] = test system: THP-1 cells; assay: Cellular uptake and metabolism of α-MG; format: in vitro ADME, human
Summary of the method: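 THP-1 monocytes were differentiated with 100 nM PMA for 48 h, then exposed 24 h to 5.2 μM compound (DMSO stock into 10% FBS medium). Activated cultures were pre-exposed to 5 ng/mL LPS for 4 h and washed with PBS. Spent medium and cells were collected separately, extracted and analysed by RP-HPLC for free and glucuronidated/sulfated xanthones. Amounts are % of initial compound; mean ± SD, n ≥ 5.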

[5] = test system: MDM; assay: Cytotoxicity of α-MG; format: cell-based, human; conditions: read-out: IC50 (cytotoxicity), 24 h, 10% FBS delivery
Summary of the method: as §1

[6] = test system: TNF-α secretion by HepG2 cells; assay: TNF-α secretion; format: cell-based, human
Summary of the method: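 HepG2 monolayers, 2 days post-confluence, were pretreated with compound (DMSO stock into 10% FBS medium) and then stimulated with phorbol 12-myristate 13-acetate. Secreted TNF-α was quantified by ELISA in activated and nonactivated cultures.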

[7] = test system: RAW 264.7 cells; assay: Cellular uptake and metabolism of α-MG; format: in vitro ADME, murine
Summary of the method: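 RAW 264.7 cells, 2 days post-confluence, received 7.7 μM compound (DMSO stock into 10% FBS medium) for 24 h. LPS-activated cultures had 5 ng/mL LPS for 4 h, then a PBS wash, before compound. Cells and medium were collected together because some cells were nonadherent. Samples were extracted and analysed by RP-HPLC for free and glucuronidated/sulfated xanthones, as % of initial concentration.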

[8] = test system: THP-1; assay: Cytotoxicity of α-MG; format: cell-based, human; conditions: read-out: IC50 (cytotoxicity); THP-1, 8 h, 10% FBS delivery
Summary of the method: as §1

[9] = RAW 264.7, combined medium and cells, 7.7 μM, 24 h

COc1c(O)cc2oc3cc(O)c(CC=C(C)C)c(O)c3c(=O)c2c1CC=C(C)C [α-MG, α-mangostin]
inhibition of IL-8 chemokine secretion ([1]; activated THP-1, 10 μM pretreatment 4 h, LPS 0.1 ng/mL 4 h): 30–40%
effect on secretion of IL-8 ([1]; nonactivated THP-1 cultures): not altered
TNF-α secretion in absence vs presence of α-MG ([2]; 0.7 μM, LPS-treated MDM, p > 0.05, data not shown): similar
effect on TNF-α secretion ([2]; 0.7 μM, nonactivated MDM, p < 0.05, data not shown): increased
increase of LPS-stimulated secretion of TNF-α ([2]; MDM, 4.5 μM pretreatment 4 h, LPS 100 ng/mL 10 h): more than 50%
effect on basal secretion of TNF-α ([2]; nonactivated MDM cultures): more than doubled
IC50 [3]: 180 µM
xanthone in media, THP-1 ([4]; 0 h, amount of α-MG at start): 33710 ± 161 pmol/dish
intracellular profile table, α-MG at 0 h, THP-1 ([4]; 0 h, control cultures): 33710 ± 161 pmol/dish
intracellular xanthone, THP-1 ([4]; 24 h after addition of α-MG, control cultures, nd: not detected): 11439 ± 995 pmol/dish
intracellular ratio of free to conjugated xanthones, activated vs control ([4]; THP-1, 5 ng/mL LPS 4 h before α-MG, 24 h, p < 0.05): increased
free xanthones in cells, of initial α-MG ([4]; THP-1, 5.2 μM, 24 h, control): 20 ± 4%
free xanthones in spent medium, of initial α-MG ([4]; THP-1, 5.2 μM, 24 h, control): 40 ± 1%
phase II conjugates in cells, of initial α-MG ([4]; THP-1, 5.2 μM, 24 h, control): 14 ± 3%
recovery of xanthones, of α-MG added ([4]; THP-1, 24 h incubation): 75 ± 6%
IC50 [5]: > 12 µM
attenuation of TNF-α secretion ([6]; PMA-activated HepG2, 7 μM pretreatment 16 h, PMA 50 ng/mL 4 h): 22%
effect on secretion of TNF-α ([6]; nonactivated HepG2 cultures): not altered
recovery of α-MG ([7]; RAW 264.7, 24 h incubation): 80 ± 6%
ratio of free to conjugated xanthones, activated vs control ([7]; RAW 264.7, LPS treatment, data not shown): increased
free α-MG, of initial concentration [7, 9]: 18 ± 3%
glucuronidated/sulfated conjugates, of initial concentration [7, 9]: 61 ± 6%
IC50 [8]: 23 µM
